From ChEMBL document CHEMBL3045505, “Antifungal activity of strawberry fruit volatile compounds against Colletotrichum acutatum” (2007)
Activity calls are given as the source filed them. The calls are words filed in the database; no cut-off is given here.

Key:
Colletotrichum acutatum [1] = assay: Antifungal activity against Colletotrichum acutatum assessed as inhibition of pore appressorial formation at 25 degC measured after 4 to 24 hr; assay type: functional
Procedure, shortened: (§1)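 C. acutatum CECT 20240 conidia (PDA, 25 °C, continuous light, 7 days) as a 100 µL droplet of 5 × 10^5 conidia mL-1 on Parafilm-covered slides in sealed Petri dishes. Volatile applied to filter paper in the vapour phase at ≥4 doses, 0.13–1351.35 µL L-1, with water control. Incubated at 25 °C and scored microscopically at 4 and 24 h. Five dishes per dose, experiment run twice.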

Colletotrichum acutatum [2] = assay: Antifungal activity against Colletotrichum acutatum assessed as inhibition of appressorium pigmentation at 25 degC measured after 4 to 24 hr; assay type: functional; procedure, shortened: as §1
Colletotrichum acutatum [3] = assay: Antifungal activity against Colletotrichum acutatum assessed as inhibition of mycelial growth at 25 degC measured after 8 days; assay type: functional
Procedure, shortened: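 A 5 mm PDA mycelial disc was placed in a sealed 74 mL dish holding 20 mL PDA. Volatile on filter paper under the lid at ≥6 doses, 33.78–1351.35 µL L-1, with extra doses for some compounds; water control. Colony diameter read after 8 days at 25 °C; five dishes per dose, run twice. MID, ID95 and ID50 from probit regression on log dose.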

Colletotrichum acutatum [4] = assay: Antifungal activity against Colletotrichum acutatum assessed as inhibition of germination at 25 degC measured after 4 to 24 hr; assay type: functional; procedure, shortened: as §1
Colletotrichum acutatum [5] = assay: Antifungal activity against Colletotrichum acutatum assessed as inhibition of appressorium formation at 25 degC measured after 4 to 24 hr; assay type: functional; procedure, shortened: as §1
Colletotrichum acutatum [6] = assay: Antifungal activity against Colletotrichum acutatum assessed as inhibition of microcyclic conidiation at 25 degC measured after 4 to 24 hr; assay type: functional; procedure, shortened: as §1
Colletotrichum acutatum [7] = assay: Antifungal activity against Colletotrichum acutatum inoculated in strawberry fruits assessed as fruit damaging at 5 ul/L measured after 7 days; assay type: functional, organism-based
Procedure, shortened: (§2)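 Strawberry fruits (cv. Camarosa) at commercial maturity inoculated with 10^6 conidia mL-1. Filter paper carrying 4, 5, 10, 20 or 50 µL L-1 volatile placed next to the fruit; inoculated untreated fruit as control. Kept at 25 °C under continuous light; damage rated at 7 days (0 = intact, 1 = covered with mycelia). Eight replicates, mean ± SE.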

Colletotrichum acutatum [8] = assay: Antifungal activity against Colletotrichum acutatum assessed as high disorganization of cell components at 33.78 ul/L by transmission electrol microscopy; assay type: functional, organism-based
Colletotrichum acutatum [9] = assay: Antifungal activity against Colletotrichum acutatum inoculated in strawberry fruits assessed as fruit damaging at >=20 ul/L measured after 7 days; assay type: functional; procedure, shortened: as §2
Colletotrichum acutatum [10] = assay: Antifungal activity against Colletotrichum acutatum assessed as disruption of cell wall at 33.78 ul/L by transmission electrol microscopy; assay type: functional, organism-based
Colletotrichum acutatum [11] = assay: Antifungal activity against Colletotrichum acutatum inoculated in strawberry fruits assessed as fruit damaging at 4 ul/L measured after 7 days; assay type: functional, organism-based; procedure, shortened: as §2
Colletotrichum acutatum [12] = assay: Antifungal activity against Colletotrichum acutatum inoculated in strawberry fruits assessed as fruit damaging at 10 ul/L measured after 7 days; assay type: functional; procedure, shortened: as §2
Colletotrichum acutatum [13] = assay: Antifungal activity against Colletotrichum acutatum assessed as disruption of plasma membrane at 33.78 ul/L by transmission electrol microscopy; assay type: functional, organism-based

| SMILES | MID (Colletotrichum acutatum [1]) [uL/L] | MID (Colletotrichum acutatum [2]) [uL/L] | ID50 (Colletotrichum acutatum [3]) [uL/L] | ID95 (Colletotrichum acutatum [3]) [uL/L] | MID (Colletotrichum acutatum [3]) [uL/L] | MID (Colletotrichum acutatum [4]) [uL/L] | MID (Colletotrichum acutatum [5]) [uL/L] | MID (Colletotrichum acutatum [6]) [uL/L] | Activity (Colletotrichum acutatum [7]) | Activity (Colletotrichum acutatum [8]) | Activity (Colletotrichum acutatum [9]) [%] | Activity (Colletotrichum acutatum [10]) | Activity (Colletotrichum acutatum [11]) | Activity (Colletotrichum acutatum [12]) [%] | Activity (Colletotrichum acutatum [13]) |
| --- | --- | --- | --- | --- | --- | --- | --- | --- | --- | --- | --- | --- | --- | --- | --- |
| CCC/C=C/CO | 33.78 | 33.78 | 151.76 | 253.78 | 268.92 | 135.13 | 33.78 | 135.13 | – | – | – | – | – | – | – |
| CCC/C=C/C=O | 1.35 | 1.35 | 26.89 | 32.97 | 33.65 | 6.76 | 6.76 | 6.76 | inactive | Active | 100 | Active | inactive | 87.5 | Active |
| CCC/C=C/COC(C)=O | 135.13 | 135.13 | 221.62 | 584.86 | 651.35 | 337.84 | 337.84 | 337.84 | – | – | – | – | – | – | – |
| CCCCCCO [1-HEXANOL] | 33.78 | 33.78 | 151.35 | 255.14 | 270.27 | 337.84 | 337.84 | 337.84 | – | – | – | – | – | – | – |
| CC/C=C\CCOC(C)=O [(Z)-hex-3-en-1-yl acetate] | 135.13 | 135.13 | 503.11 | 2063.11 | 2476.35 | 337.84 | 337.84 | 337.84 | – | – | – | – | – | – | – |
| CC/C=C\CCO [CIS-3-HEXENOL] | 135.13 | 135.13 | 230.14 | 595 | 640.54 | 337.84 | 337.84 | 337.84 | – | – | – | – | – | – | – |
| CCCCCC=O [HEXANAL] | 6.76 | 6.76 | 151.35 | 256.49 | 272.16 | 33.78 | 33.78 | 33.78 | – | – | – | – | – | – | – |
| CCCCCCOC(C)=O [HEXYL ACETATE] | 337.84 | 337.84 | 718.65 | 5100.41 | 6441.89 | 1351.35 | 1351.35 | 1351.35 | – | – | – | – | – | – | – |
